ChEMBL document CHEMBL2346554, “Extreme multidrug resistant HIV-1 protease with 20 mutations is resistant to novel protease inhibitors with P1'-pyrrolidinone or P2-tris-tetrahydrofuran” (J Med Chem, 2013)
Active and inactive are the calls of the source. The rule behind the calls is not given here.

Experiments:
[1] = test system: Human immunodeficiency virus type 1 protease (Human immunodeficiency virus 1), Q72874 [Q7K,L10F,I13V,I15V,D30V,V32I,L33F,E35D,M36I,S37N,I47V,I54L,Q58E,I62V,L63P,A71V,I84V,N88D,L89T,L90M]; test: Inhibition of transferrin receptor-fused HIV1 protease Q7K, L10F, I13V, I15V, D30V, V32I, L33F, E35D, M36I, S37N, I47V, I54L, Q58E, I62V, L63P, A71V, I84V, N88D, L89T, L90M mutant autoprocessing expressed in Escherichia coli at 100 to 150 uM by SDS-PAGE analysis
[2] = test system: Human immunodeficiency virus type 1 protease (Human immunodeficiency virus 1), Q72874 [Q7K,L10F,I13V,I15V,D30V,V32I,L33F,E35D,M36I,S37N,I47V,I54L,Q58E,I62V,L63P,A71V,I84V,N88D,L89T,L90M]; test: Binding affinity to HIV1 protease Q7K, L10F, I13V, I15V, D30V, V32I, L33F, E35D, M36I, S37N, I47V, I54L, Q58E, I62V, L63P, A71V, I84V, N88D, L89T, L90M mutant expressed in Escherichia coli BL21 (DE3) assessed as dissociation constant by isothermal titration calorimetric analysis
In short: (§1)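 PR20 (1.8−2.15 mg/mL in 12 mM HCl) was folded by adding 5 mM sodium acetate pH 6, then 100 mM sodium acetate pH 5, and centrifuged. It was titrated in the ITC cell with inhibitor at ~10-fold the PR20 concentration, in matching buffer. Inhibitor concentration was estimated from the fitted N at known PR20, assuming 1:1 binding. KL = 1/KA.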

[3] = test system: Human immunodeficiency virus type 1 protease (Human immunodeficiency virus 1), Q72874 [Q7K,L10F,I13V,I15V,D30V,V32I,L33F,E35D,M36I,S37N,I47V,I54L,Q58E,I62V,L63P,A71V,I84V,N88D,L89T,L90M]; test: Binding affinity to HIV1 protease Q7K, L10F, I13V, I15V, D30V, V32I, L33F, E35D, M36I, S37N, I47V, I54L, Q58E, I62V, L63P, A71V, I84V, N88D, L89T, L90M mutant expressed in Escherichia coli BL21 (DE3) assessed as association constant by isothermal titration calorimetric analysis; in short: as §1
[4] = target: Protease (Human immunodeficiency virus 1) (UniProt Q9YQ12); test: Inhibition of HIV1 protease dimerization transfected in COS7 cells relative to darunavir; assay type: cell-based; settings: COS-7
[5] = test system: Human immunodeficiency virus type 1 protease (Human immunodeficiency virus 1), Q72874 [Q7K,L10F,I13V,I15V,D30V,V32I,L33F,E35D,M36I,S37N,I47V,I54L,Q58E,I62V,L63P,A71V,I84V,N88D,L89T,L90M]; test: Ratio of amprenavir dissociation constant K to compound dissociation constant K for HIV1 protease Q7K, L10F, I13V, I15V, D30V, V32I, L33F, E35D, M36I, S37N, I47V, I54L, Q58E, I62V, L63P, A71V, I84V, N88D, L89T, L90M mutant
[6] = test system: Human immunodeficiency virus type 1 protease (Human immunodeficiency virus 1), Q72874 [Q7K,L10F,I13V,I15V,D30V,V32I,L33F,E35D,M36I,S37N,I47V,I54L,Q58E,I62V,L63P,A71V,I84V,N88D,L89T,L90M]; test: Inhibition of transferrin receptor-fused HIV1 protease Q7K, L10F, I13V, I15V, D30V, V32I, L33F, E35D, M36I, S37N, I47V, I54L, Q58E, I62V, L63P, A71V, I84V, N88D, L89T, L90M mutant autoprocessing expressed in Escherichia coli up to 100 uM by SDS-PAGE analysis
In short: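 TFR-fused PR20 precursor was expressed in E. coli cultures grown with increasing inhibitor in the medium, up to 100 μM. The protein was partially purified, and autoprocessing was assessed by SDS-PAGE against wild-type TFR-PR with inhibitor.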

[7] = target: Protease (Human immunodeficiency virus 1) (UniProt Q9YQ12); settings: 0.5 to 8 uM

| SMILES | inhibition [1] | K [2] | K [3] | fold change (FC) [4] | Ratio [5] | inhibition [6] | inhibition [7] |
| --- | --- | --- | --- | --- | --- | --- | --- |
| CC(C)CN(C[C@@H](O)[C@H](Cc1ccccc1)NC(=O)O[C@H]1CCOC1)S(=O)(=O)c1ccc(N)cc1 | inactive | 178 nM | 5.61 ×10⁶ /M | – | – | – | – |
| COc1ccc(S(=O)(=O)N(CC(C)C)C[C@@H](O)[C@H](Cc2ccccc2)NC(=O)O[C@H]2CO[C@H]3O[C@@H]4OCC[C@@H]4[C@H]32)cc1 | – | 39.5 nM | 25.3 ×10⁶ /M | 10 | 4.5 | inactive | – |
| CC(C)CN(C[C@@H](O)[C@H](Cc1ccccc1)NC(=O)O[C@H]1CO[C@H]2OCC[C@H]21)S(=O)(=O)c1ccc(N)cc1 | inactive | 41 nM | 24.5 ×10⁶ /M | – | – | – | Active |
| COc1ccc(S(=O)(=O)N(C[C@H]2CCC(=O)N2)C[C@@H](O)[C@H](Cc2ccccc2)NC(=O)O[C@@H]2C[C@@H]3CCO[C@@H]3C2)cc1 | – | 960 nM | 1.04 ×10⁶ /M | – | – | inactive | – |
